Results reported in the EternaBench riboswitch data.

Test system: MS2 coat protein
Assay: apparent Kd, MS2 coat protein; higher = weaker binding; RNA-MaP array; FMN 200 µM where present
In short: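 SNAP-549-labelled MS2 coat protein, doubled from 0.7 or 1.5 nM to 3 µM, was titrated over designs transcribed by stalled E. coli RNA polymerase on Illumina sequencing-chip clusters. Titrations were run without and then with constant ligand in 100 mM Tris-HCl pH 7.5, 80 mM KCl, 4 mM MgCl2, BSA, DTT, yeast tRNA and Tween-20. The apparent Kd is the median of filtered per-cluster fits to green signal normalised to red-channel RNA signal and control-cluster median Fmax.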

[1] = designed as: OFF switch for flavin mononucleotide, no ligand
[2] = ligand present: flavin mononucleotide, designed as: OFF switch for flavin mononucleotide
[3] = designed as: ON switch for flavin mononucleotide, no ligand
[4] = ligand present: flavin mononucleotide, designed as: ON switch for flavin mononucleotide

Row | Sequence | apparent Kd [1] | apparent Kd [2] | apparent Kd [3] | apparent Kd [4]
1 | AUGCUUAUCGAAGGAUAUGGUUACAUGAGGAUCACCCAUGUUAUGCUUGGUUACUUGUUUAGUUUCCAGAAGGUCGAUUAGUUG | 71 nM | 172 nM |  | 
2 | AUGCUUUAUGUAGGAUAUGCAUACGGUACGUAUGCAGAAGGACAUGAGGAUCACCCAUGUAAAUUAUUAUUACAUAUCAUACAU |  | 44 nM |  | 
3 | AUGGAUACCACAGGAUAUAGCUAGCAUAGCUAGCUAGAAGGGUGGUCCAUCCUAUGUAAAUACAUGAGGAUCACCCAUGUGUCC |  |  | 403 nM | 207 nM
4 | AUGGUACAUGAGGAUCACCCAUGUUAGGAUAUCGCGUGAGGUAAAACUUACACACACACGAGAAGGGACGACAU | 65.2 nM | 46.7 nM |  | 
5 | AUGGUACAUGAGGAUCACCCAUGUUAGGAUAUCGCGUGAUCUAAAACUAAGAGACACACGAGAAGGGACGACAU | 176 nM | 104 nM |  | 
6 | AUGGUUGUCGUAGGAUAUGUAGGAUAUUCCUACAUGAGGAUCACCCAUGUUCGCAUGGAAGAAGGACAGAAGGACGAUGACCAU |  |  | 1150 nM | 9.7 nM
7 | AUGUACCUAGGAUAUACAUGAGGAUCACCCAUGUUAACUUUGCAAUCAAGUUAAUAUUGUAGAAGGAGGUGAAA | 61.5 nM | 107 nM |  | 
8 | AUGUAGUAAGGAUAUAGAAAGAAGGAGUAAGAUAGAGAGUUCUAGAAGGUACAUGAGGAUCACCCAUGUUGGAG | 29 nM | 26.4 nM |  | 
9 | AUGUGGUGCGUAGGAUAUCAUUAAAGAAAACCCUGAGAAGGACGUGAGGACAUGAGGAUCACCCAUGUGGAUCACCCAUGUCAU | 320 nM | 285 nM |  | 
10 | AUGUUGAGCAGUGUAUUAAUAAAACAUGAGGAUCACCCAUGUAGAAGGCACGAGCUGAUCGCUCGUGAGGAUAUACAUCACUGC | 5.15 nM | 5.9 nM |  | 
11 | AUUAAACAUGAGGAUCACCCAUGUCAACAAAGUCGAGGAUAUGGGCAAAUAAAAUAAGUACCAGAAGGCGAAUAAU |  |  | 113 nM | 24.2 nM
12 | AUUAAACAUGAGGAUCACCCAUGUCAACAAAGUCGAGGAUAUGGGCAUAUUAUCUUAUAACCAGAAGGCGAAUAAU |  |  | 222 nM | 37 nM
13 | AUUAACUACAUAGGAUAUUGAUACAUGAGGAUCACCCAUGUCACCCAUGUUUAUUUAUCAAUUGACAAGAAGGAUGUGGUUACA |  |  | 69.8 nM | 46.5 nM
14 | AUUAAUUAAUUAAUACAUGAGGAUCACCCAUGUAAUAAGAUCAAGGAUAUCAGCUCGAUUAGAGCUGAGAAGGUGAUCACAUGU |  |  | 772 nM | 223 nM
15 | AUUAUAAUUGAAGGAUAUCUAUAUCCAACAUGAGGAUCACCCAUGUUGAGGAUCACCCAUGUAAAGGAGAAGGUUAAUUAUAAU |  |  |  | 24.6 nM
16 | AUUAUAUAGAAAGGAUAUUGAUUAUUAUUUUAACAUGAGGAUCACCCAUGUAGCCUUAUGUAUAACAAGAAGGUUCAUUUAUUA | 75.9 nM | 89.5 nM |  | 
17 | AUUAUAUAGACAGGAUAUAGAAUAUUAUUUUAACAUGAGGAUCACCCAUGUAACCUUAUGUGUAGCUAGAAGGGUCAUUUAUUA | 89.9 nM | 162 nM |  | 
18 | AUUAUGAAGCAGUUAUAACUCUAAACAUGAGGAUCACCCAUGUAGGAUAUCAGCACGAUAAGUGCUGAGAAGGACAUCUGCUUC | 15.3 nM | 18.4 nM |  | 
19 | AUUAUGAAUGCAGGAUAUGAUUAACAUGAGGAUCACCCAUGUGGUGUUGUGAGUAAGGAGAGUGAUCAGAAGGGCAUUUUUUUU |  |  | 593 nM | 585 nM
20 | AUUAUUAAGGUAGGAUAUAGUAAAAUAAUUUAAUUAGAAGGAUCUCACAUGAGGAUCACCCAUGUAAGAGGAUCACCCAUGUAU | 10.8 nM | 9.53 nM |  | 
21 | AUUAUUAAGUUAGGAUAUAGUAAAAUGAUUUAGUUAGAAGGAGCUCACAUGAGGAUCACCCAUGUAAGAGGAUCACCCAUGUAU | 23.8 nM | 15.6 nM |  | 

Row | Sequence | apparent Kd [1] | apparent Kd [2] | apparent Kd [3] | apparent Kd [4]
22 | AUUAUUUACAUAGGAUAUUGUUACAUGAGGAUCACCCAUGUUAUUUGGGAAUUAGGAAUAUUUUACAAGAAGGAUGUUGUUACA |  |  | 87.4 nM | 67 nM
23 | AUUAUUUAGUGAGGAUAUACAGAUAAAGAGAUUGUAGAAGGCACUUUCCUCAGGACAUGAGGAUCACCCAUGUGUUAAUAAGAU | 72.5 nM | 267 nM |  | 
24 | AUUAUUUUCGAAGGAUAUGGAUACAUGAGGAUCACCCAUGUAUAAAAUGAGAUCUAUUAUAUGAUCCAGAAGGUCGUUGUUUAU | 35.6 nM | 68.8 nM |  | 
25 | AUUGCUCGAGAGAAGGGAACAUGAGGAUCACCCAUGUUACCUCACCUGGUGACGGAACUCCAAGUUCAGGAUAUCUCGAACGAU | 5.63 nM | 8.13 nM |  | 
26 | AUUGGGACAUGAGGAUCACCCAUGUACGCAGUGGGUAGAUCACAGGAUAUGCGAAGUGUGUGAGAGCAGAAGGGUGAGUACUUA |  |  | 343 nM | 59.5 nM
27 | AUUGGUGAGUAGAAGGUACGAUAUUAGUUAUAGUAAGGAUAUACUAACAUGAGGAUCACCCAUGUAUAAAUGGAUAAAUUAUCU |  |  | 11.7 nM | 8.98 nM
28 | AUUUAAAUGUCAGGAUAUGGUAGAUUAUUCUUAUCAGAAGGGAUAAUUAUACUCAAGUACAUGAGGAUCACCCAUGUUAAAUCA |  |  | 10.3 nM | 10.3 nM
29 | AUUUAUGGCCAGAAGGACAUGAGGAUCACCCAUGUAGGAUAUGGACGAUUUUGCUCGGCGGCUUGUUUAGGAAGCACCGGUGGU |  |  | 10.7 nM | 6.85 nM
30 | AUUUAUGUCAUAGGAUAUAUAAAUAAAUUUAUAACAUGAGGAUCACCCAUGUACUUGGGUAUUAGGUAGAAGGAUGAUAAGAAU |  |  | 572 nM | 254 nM
31 | AUUUCGACCACAGGAUAUGUUUGACCGAUACUUACAGAAGGGUGGUCCACGCGCACAAGCACAUGAGGAUCACCCAUGUAACGA |  |  | 20.1 nM | 60.7 nM
32 | AUUUGAAUCGUAGGAUAUCGCUUAAAUUUACCACGAGAAGGACGAACAUGAGGAUCACCCAUGUAACAUGGUGAAGAUAAUUUG | 31.6 nM | 120 nM |  | 
33 | AUUUGAAUCGUAGGAUAUCGCUUAAAUUUACCACGAGAAGGACGAACAUGAGGAUCACCCAUGUAACAUGGUGUAGAUAAUUUG | 159 nM | 440 nM |  | 
34 | AUUUUAUAAUAGAAGGAAGACUUCAUGAGGAUCACCCAUGUGUUGGUACUUAGGAUAUGUAAUAACAUGAGGAUCACCCAUGUC |  |  | 25.6 nM | 26.1 nM
35 | AUUUUAUAAUAGAAGGAGGACUUCAUGAGGAUCACCCAUGUGUUAGUACCUAGGAUAUGUAAUAACAUGAGGAUCACCCAUGUC |  |  | 49.5 nM | 40.3 nM
36 | CAACAGUCAGGAUAUGCAAAAAAAAAAAAAAAAAAAAAAAAGCAGAAGGGACAUGAGGAUCACCCAUGUUGUCG | 30 nM | 16.7 nM |  | 
37 | CAACCAGUGAAGGAUAUCAUCGAGGCUCGGCAUUGAGAAGGUUACACAUGAGGAUCACCCAUGUGGUUUCGUUC | 14.5 nM | 14.7 nM |  | 
38 | CAACUCGGAGGAUAUAGCUGUUCUAACAUGAGGAUCACCCAUGUGCAGUUCCUUGUUAGGCUAGAAGGCCGGUAUA | 40.6 nM | 99.1 nM |  | 
39 | CAACUGAGCGUAAAUUACCUGAACAUGAGGAUCACCCAUGUGGAGGAUAUUGACUUAGCAAAACUCGAGAAGGCCACUGGGAUG | 39 nM | 18.2 nM |  | 
40 | CAAGACAUUCGAAACUGCCGGCCGCAGGAUAUGGGUCGUUUAUACAUGAGGAUCACCCAUGUCGCCUAGAAGGGCGGCUGGGUC |  |  | 174 nM | 17.6 nM
41 | CAAGCGGGAGGAUAUACAGGGUUGUCCGAAAAUCGCCAGCCACAUGAGGAUCACCCAUGUAGAAGGCCUAUAGA | 53 nM | 23.9 nM |  | 
42 | CAAUGGGCGGUAGGAUAUCCGGUGUUUGGCAAAGGAGAAGGACUCACCAUACAUGAGGAUCACCCAUGUGAAGCGGGUCCUCAA | 8.48 nM | 10.1 nM |  | 
